Rows were chosen to be rich in hits. Some 3.1% of all compounds tested hit in one or more screens of this group.
OX1R antag-1 = human HCRTR1 antagonism; O43613; CHO/OX1R cells, Fluo-8 calcium fluorescence, orexin A; inhibition, % at 5 µM; 330,000 tested, 0.43% active;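 active = inhibition above its plate's threshold, mean inhibition of all tested compounds on the plate plus 3 SD, cut at about 37% in these data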
OX1R antag-2 = blocks the human orexin 1 receptor; O43613; OX1R-expressing cells, FRET antagonist read-out; 330,000 tested, 1.8% active; inhibition, % at 6.6 µM; in the data active = inhibition mostly above about 38%, no sharp cut-off; inactive = mostly below about 40%
GalR3 antag = antagonists of human GalR3; HEK293 GalR3-CNG cAMP membrane potential fluorescence; galR3 body fused to GalR1 C-terminus; inhibition, % at 3 µM; 360,000 tested, 0.44% active;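 active = inhibition above the screen-wide average plus 3 SD, cut at about 13% in these data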;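 note: forskolin and galanin both at EC90 stimulate the cells; cAMP rise reported by CNG channel membrane potential dye signal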
Target sequence (O60755 1-299 limits assumed): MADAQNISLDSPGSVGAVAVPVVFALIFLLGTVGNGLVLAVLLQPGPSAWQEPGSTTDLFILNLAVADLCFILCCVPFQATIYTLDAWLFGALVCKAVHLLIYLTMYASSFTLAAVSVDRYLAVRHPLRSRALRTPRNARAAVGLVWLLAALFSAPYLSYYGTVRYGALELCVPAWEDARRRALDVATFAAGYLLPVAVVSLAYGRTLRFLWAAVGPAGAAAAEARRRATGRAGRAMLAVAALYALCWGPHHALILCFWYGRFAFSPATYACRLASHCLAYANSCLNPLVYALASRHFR
GPR7 antag = blocks human GPR7 receptor signaling; AID 1861; inhibition, % at 4.4 µM; GPR7-expressing cells, fluorescence antagonist assay; 290,000 tested, 1.1% active; P48145; in the data active = inhibition above about 16%, passing the limit was not always enough;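 note: cells stimulated with the agonist NPW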
Target sequence (P48145 whole entry, looked up): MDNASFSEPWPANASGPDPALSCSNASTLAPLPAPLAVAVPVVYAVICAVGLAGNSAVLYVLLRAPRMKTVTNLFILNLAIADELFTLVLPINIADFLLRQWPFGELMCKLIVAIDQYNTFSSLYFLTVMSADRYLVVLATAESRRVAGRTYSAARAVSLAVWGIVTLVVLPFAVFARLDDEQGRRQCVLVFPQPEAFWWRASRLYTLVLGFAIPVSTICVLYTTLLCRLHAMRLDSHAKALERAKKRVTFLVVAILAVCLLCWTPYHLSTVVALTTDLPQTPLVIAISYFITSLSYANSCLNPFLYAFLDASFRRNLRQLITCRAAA
CHO parental Ca = signal in parental CHO cells, OX1R antagonist counter-screen; inhibition, % at 5.6 µM; 330,000 tested, 0.63% active; parental CHO-K1, ATP-induced calcium, Fluo-8 fluorescence; AID 463079;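 active = inhibition above that plate's mean sample inhibition plus 3 SD, cut at about 26% in these data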
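Material: Parental CHO cells | Reagent: ATP | Compound dosing: Single nominal dose of 5.6 µM per compound | Detection: Intracellular calcium via Fluo-8 no-wash fluorescent dye | Read-out: % inhibition of ATP-induced calcium mobilization | Benchmarks: Low control ATP plus DMSO, high control DMSO only | Replicates: Singlicate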
OX1R HTRF confirm = confirmation of human orexin 1 receptor antagonists, HTRF format | OX1R-expressing cells, HTRF antagonist assay | shares compounds with OX1R antag-2 | AID 492964 | 1,800 tested, 49% active | inhibition, % at 6.6 µM; in the data active = inhibition above about 55%;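 note: CHO cells expressing OX1R stimulated with orexin A at about EC80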
CHO-K1 HTRF = counter-screen for OX1R antagonists: effect in parental CHO-K1 cells; 1,800 tested, 48% active; inhibition, % at 6.6 µM; shares compounds with OX1R antag-2; AID 493232; HTRF counterscreen; in the data active = inhibition above about 17%
Of the large screens only hits and unclear results are named; the others gave an inactive call (follow-up assays come after a bar, where shown).

Cc1cc2c(c(=O)o1)[C@@]1(C(=O)N(C)c3ccccc31)C1=C(CC(C)(C)CC1=O)O2	none (no result: OX1R antag-1, OX1R antag-2, GPR7 antag, CHO parental Ca)
O=[N+]([O-])c1ccc(/C=N/n2cn[nH]c2=S)cc1	OX1R antag-2 109 | OX1R HTRF confirm 60 | CHO-K1 HTRF 74
CCN(CC)c1ccc(N=Nc2nn(C)c(C)c2[N+](=O)[O-])cc1	OX1R antag-2 88 | OX1R HTRF confirm inactive | CHO-K1 HTRF 29
O=C(N=Nc1c(O)[nH]c2ccccc12)c1cccc(S(=O)(=O)Nc2ccccc2Cl)c1	OX1R antag-2 84.2 | OX1R HTRF confirm 92.0 | CHO-K1 HTRF inactive
c1ccc(N2CCN(c3ncnc4c3oc3ccccc34)CC2)cc1	OX1R antag-2 90 | OX1R HTRF confirm 65 | CHO-K1 HTRF inactive
CCOC(=O)Cc1csc2nc(-c3ccccc3)cn12	none (no result: OX1R antag-1, OX1R antag-2, GPR7 antag, CHO parental Ca)
CC(C)(C)c1ccc(-c2nnc(SC3CCOC3=O)n2Cc2ccccc2)cc1 (stereo not drawn)	OX1R antag-2 84.2 | OX1R HTRF confirm inactive | CHO-K1 HTRF inactive
Cc1nc2ccc([N+](=O)[O-])cc2nc1C	OX1R antag-2 111.5 | OX1R HTRF confirm 68.5 | CHO-K1 HTRF 80.6
CCOC(=O)c1ccccc1NC(=O)c1cccc([N+](=O)[O-])c1	none
Cc1ccccc1OCC(=O)Nc1ccc2c(c1)COC2=O	none
O=C1c2cc(S(=O)(=O)N(CCO)CCO)ccc2-c2ccc(S(=O)(=O)N(CCO)CCO)cc21	OX1R antag-2 111.2 (no result: GPR7 antag) | OX1R HTRF confirm 70.9 | CHO-K1 HTRF 71.9
O=C1C(N2CCOCC2)=C(n2nnc3ccccc32)C(=O)c2ccccc21	OX1R antag-2 188.8 | OX1R HTRF confirm inactive | CHO-K1 HTRF 75.1
O=c1[nH]c2cc([N+](=O)[O-])c(NCCO)c([N+](=O)[O-])c2[nH]1	OX1R antag-2 124.2 | OX1R HTRF confirm 88.7 | CHO-K1 HTRF 95.7
CC(=O)N(C)C[C@@H]1OCc2ccccc2-c2c(n(C)c3ccccc23)C(=O)N([C@@H](C)CO)C[C@@H]1C	none (no result: OX1R antag-1, OX1R antag-2, GPR7 antag, CHO parental Ca)
Cc1cc(C)c[n+](-c2[nH]c(=O)sc2/C=N/N=C(\[O-])c2cccnc2)c1	none
COC(=O)c1c(NC(=O)c2ccco2)sc(C(=O)Nc2ccc(F)cc2)c1C	none
CCOC(=O)c1nn(-c2ccccc2)c(=O)c(C#N)c1C	OX1R antag-2 145.4 | OX1R HTRF confirm inactive | CHO-K1 HTRF 81.0
Cc1ccc(C(=O)OCc2nnc(-c3ccccc3)o2)s1	none (no result: GPR7 antag)
CC(=O)Nc1c([N+](=O)[O-])cc(C)c(Cl)c1[N+](=O)[O-]	none
CCOC(=O)N1CCN(S(=O)(=O)c2cccc3nsnc23)CC1	OX1R antag-2 82 | OX1R HTRF confirm inactive | CHO-K1 HTRF 39
CN(C)CCCN(C(=O)CCc1ccccc1)c1nc2ccc(F)cc2s1	none
Cc1nnc(-n2cccc2)s1	none (no result: OX1R antag-1, OX1R antag-2, GPR7 antag, CHO parental Ca)
COc1ccccc1N(CC(=O)NCCSc1ccccc1)S(=O)(=O)c1ccccc1	OX1R antag-2 81.4 | OX1R HTRF confirm 60.5 | CHO-K1 HTRF inactive
CCOC(=O)c1ccc([N+](=O)[O-])cc1NC(C)=O	OX1R antag-2 83 | OX1R HTRF confirm inactive | CHO-K1 HTRF 44
O=C(COC(=O)CN1C(=O)C(=O)c2ccccc21)OCN1C(=O)c2ccccc2C1=O	OX1R antag-2 84.4 | OX1R HTRF confirm inactive | CHO-K1 HTRF inactive
O=C(Nc1ccc(O)c(-c2nc3ccccc3s2)c1)C1=COCCO1	OX1R antag-2 88 | OX1R HTRF confirm inactive | CHO-K1 HTRF inactive
COCC(=O)OCC(=O)Nc1ccc(Cl)cc1[N+](=O)[O-]	OX1R antag-2 98.6 | OX1R HTRF confirm inactive | CHO-K1 HTRF 50.1
O=C1CCC(OCc2ccccc2)CCN1[C@H](CSc1ccccc1)Cc1ccccc1 (stereo partly drawn)	none (no result: OX1R antag-1, OX1R antag-2, GPR7 antag, CHO parental Ca)
CC(C)CCNC(=S)Nc1ccc(Br)cc1	none
O=c1[nH]c2cc3c(cc2cc1CN(Cc1cccs1)Cc1nnnn1Cc1ccco1)OCCO3	OX1R antag-2 103 | OX1R HTRF confirm inactive | CHO-K1 HTRF inactive
O=C(NCCN1CCOCC1)c1ccc([N+](=O)[O-])cc1[N+](=O)[O-]	OX1R antag-2 179 | OX1R HTRF confirm 73 | CHO-K1 HTRF 81
O=C(NCc1ccc(F)cc1)c1cc(C2CCCN(S(=O)(=O)c3ccccc3)C2)on1 (stereo not drawn)	none (no result: OX1R antag-1, OX1R antag-2, GPR7 antag, CHO parental Ca)
O=C(NCCCN1CCOCC1)c1sc2cc([N+](=O)[O-])ccc2c1Cl	OX1R antag-2 93 (no result: GalR3 antag) | OX1R HTRF confirm inactive | CHO-K1 HTRF 56
COc1cc(C(C)n2nnc3ccccc32)ccc1O (stereo not drawn)	none (no result: OX1R antag-1, OX1R antag-2, GPR7 antag, CHO parental Ca)
COC(=O)[C@]12C[C@H](CC(=O)NCc3cccc4ccccc34)C(=O)N(CCc3ccc(OC)c(OC)c3)C1=C[C@H](C(C)(C)C)O[C@@H]2C	none (no result: OX1R antag-1, OX1R antag-2, GPR7 antag, CHO parental Ca)
O=C(NCc1cccc(Cl)c1)c1ccc(S(=O)(=O)N2CCCCC2)cc1	none (no result: OX1R antag-1, OX1R antag-2, GPR7 antag, CHO parental Ca)
Cc1cn([C@H]2C[C@H](O)[C@@H](/C=C/C(=O)NCCc3cccs3)O2)c(=O)[nH]c1=O	none (no result: OX1R antag-1, OX1R antag-2, GPR7 antag, CHO parental Ca)
O=C(NNC(=O)c1cc(-c2ccccc2)nc2ccccc12)Nc1cccc(Cl)c1	OX1R antag-2 89.6 | OX1R HTRF confirm inactive | CHO-K1 HTRF inactive
CC(C)N1CCCC(C)(C(=O)Nc2ccccc2)C1 (stereo not drawn)	none (no result: OX1R antag-1, OX1R antag-2, GPR7 antag, CHO parental Ca)
COC(=O)c1nc(C(=O)OC)c(C(=O)OC)nc1C(=O)OC	OX1R antag-2 101.8 | OX1R HTRF confirm inactive | CHO-K1 HTRF 22.0
COC(=O)CSC1=C(C#N)C(c2ccc3c(c2)OCO3)C2=C(CCCC2=O)N1 (stereo not drawn)	none (no result: GalR3 antag)
NC(=O)Cc1nc(-c2ccc([N+](=O)[O-])cc2)cs1	OX1R antag-2 77.7 | OX1R HTRF confirm inactive | CHO-K1 HTRF 33.2
CCN(CC)S(=O)(=O)c1ccc(-c2nnco2)cc1	none
COCCNCC(=O)Nc1ccc(C)c(S(=O)(=O)N2CCCCC2)c1	OX1R antag-2 100.3 | OX1R HTRF confirm inactive | CHO-K1 HTRF inactive
CC(C)(C)n1cnnc1Sc1ncccc1[N+](=O)[O-]	OX1R antag-2 85 | OX1R HTRF confirm inactive | CHO-K1 HTRF 29
Cc1cc(=O)oc2cc(Oc3ccc([N+](=O)[O-])cc3[N+](=O)[O-])ccc12	OX1R antag-2 88.6 | OX1R HTRF confirm 59.0 | CHO-K1 HTRF 70.8
O=S(=O)(c1cccc2nsnc12)N1CCN(c2ncccn2)CC1	OX1R antag-2 84 | OX1R HTRF confirm inactive | CHO-K1 HTRF 20
CC(=O)Nc1c([N+](=O)[O-])cc2[nH]c(=O)[nH]c2c1[N+](=O)[O-]	OX1R antag-2 185.5 | OX1R HTRF confirm inactive | CHO-K1 HTRF 71.2
O=C(NC1CCCC1)[C@@H]1CCCN1C(=O)[C@@H](NC(=O)N1CCOCC1)C1CCCCC1	none (no result: OX1R antag-1, OX1R antag-2, GPR7 antag, CHO parental Ca)

Screening data (PubChem)
